Experimental data as given in ChEMBL document CHEMBL1275590, “Novel arylimidamides for treatment of visceral leishmaniasis” (Antimicrob Agents Chemother, 2010).

How the values were obtained:
[1] = Half life in mouse liver microsome by HPLC-MS/MS analysis in presence of 0.1 uM NADPH; format: ADME; conditions: liver microsomes
Procedure, shortened: (§1)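 Pooled liver microsomes (human, mouse, rat) with NADPH. Substrate added from DMSO to final 0.1, 1.0 or 10 μM, with 0.5% (vol/vol) organic solvent. Incubated at 37°C for up to 60 min. Stopped with 2 volumes of 7:1 methanol-water containing 0.1% TFA and 30 nM internal standard, then centrifuged. Remaining substrate was measured by HPLC-MS/MS, and t1/2 was obtained by one-phase exponential decay fit (t1/2 = 0.693/k).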

[2] = AUC (0 to infinity) in Swiss Webster mouse at 1 mg/kg, iv by HPLC-MS/MS analysis; format: ADME, organism-based; set-up: time infinity, dose 1 mg/kg, route intravenous; conditions: plasma
Procedure, shortened: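 Male Swiss Webster mice, n = 3 per time point. For i.v., the compound was dissolved in sterile water, diluted 1:1 with 2× saline, and given as a tail-vein bolus over ~10–20 s. For p.o., it was given by gavage in sterile water. Dose volume was 5 ml/kg. Terminal plasma was taken from 5 min to 72 h and measured by HPLC-MS/MS (calibration 2.5–10,000 nM). Parameters came from noncompartmental analysis.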

[3] = tested on: Mus musculus; assay: Hepatotoxicity in BALB/c mouse assessed as ALT level in serum at 5 mg/kg/day, iv administered for five days (Rvb= 34 U/L); format: toxicity, organism-based; set-up: route intravenous; conditions: in vivo
[4] = tested on: Leishmania donovani; assay: Antileishmanial activity against intracellular Leishmania donovani LV82 amastigotes; format: functional, organism-based
Procedure, shortened: (§2)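 CD-1 mouse peritoneal macrophages, 5 × 10^4 cells/well in RPMI 1640 + 10% heat-inactivated FBS, adhered overnight. Infected overnight with stationary-phase LV82 promastigotes (5:1 parasite:macrophage), 37°C, 5% CO2. Medium then replaced with compound or vehicle for 72 h at 37°C. Methanol-fixed, Giemsa-stained; % infected macrophages counted at ×1,000. IC50 by four-parameter logistic nonlinear regression.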

[5] = tested on: Leishmania amazonensis; assay: Antileishmanial activity against intracellular Leishmania amazonensis amastigotes; format: functional, organism-based
[6] = Half life in human liver microsome by HPLC-MS/MS analysis in presence of 0.1 uM NADPH; format: ADME; conditions: liver microsomes
Procedure, shortened: (§3)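 Pooled liver microsomes with NADPH. Substrate at final 0.1, 1.0 and 10 μM with 0.5% DMSO, incubated up to 60 min at 37°C. Reactions were stopped with 7:1 methanol-water containing 0.1% TFA and 30 nM internal standard. Remaining substrate was measured by HPLC-MS/MS, and t1/2 came from a one-phase exponential decay fit.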

[7] = tested on: Mus musculus; assay: Hepatotoxicity in BALB/c mouse assessed as ALT level in serum at 25 mg/kg/day, po administered for five days (Rvb= 36 U/L); format: toxicity, organism-based; set-up: route oral; conditions: in vivo
[8] = tested on: Leishmania donovani; assay: Antileishmanial activity against intracellular Leishmania donovani LV82 amastigotes infected in CD-1 mouse peritoneal macrophage; format: functional, organism-based; procedure, shortened: as §2
[9] = Half life in human liver microsome by HPLC-MS/MS analysis in presence of 10 uM NADPH; format: ADME; conditions: liver microsomes; procedure, shortened: as §1
[10] = tested on: Mus musculus; assay: Hepatotoxicity in BALB/c mouse assessed as phosphorus level in serum at 25 mg/kg/day, po administered for five days (Rvb= 5.3 mg/dl); format: toxicity, organism-based; set-up: route oral; conditions: in vivo
[11] = Half life in mouse liver microsome by HPLC-MS/MS analysis in presence of 10 uM NADPH; format: ADME; conditions: liver microsomes; procedure, shortened: as §1
[12] = tested on: Mus musculus; assay: Toxicity in BALB/c mouse assessed as tremor at 100 mg/kg/day, ip after second dose; format: organism-based; set-up: route intraperitoneal; conditions: in vivo
Procedure, shortened: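 Acute overt toxicity was checked in uninfected female BALB/c mice before the efficacy work. Compounds were given intraperitoneally once daily for 5 days, and mice were watched for clinical signs such as ruffled fur, hypoactivity, tremors, ataxia and startle, and for survival.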

[13] = tested on: Leishmania major; assay: Antileishmanial activity against intracellular Leishmania major amastigotes; format: functional, organism-based
[14] = Half life in rat liver microsome by HPLC-MS/MS analysis in presence of 0.1 uM NADPH; format: ADME; conditions: liver microsomes; procedure, shortened: as §1
[15] = tested on: Leishmania donovani; assay: Antileishmanial activity against Leishmania donovani axenic amastigotes; format: functional, organism-based
[16] = tested on: Mus musculus; assay: Toxicity in BALB/c mouse assessed as liver necrosis at 150 mg/kg/day, po; format: organism-based; set-up: route oral; conditions: in vivo
Procedure, shortened: (§4)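 Female BALB/c mice (n = 5 per dose), dosed once daily for 5 consecutive days p.o. (20 ml/kg) or i.v. (10 ml/kg) with compound in sterile water, prepared fresh daily under yellow light. Vehicle controls n = 5 per route. Clinical observations, body weights, serum chemistry and hematology on day 6 before necropsy; histopathology of formalin-fixed tissues. Chemistry analysed by one-way ANOVA with Dunnett's posttest.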

[17] = tested on: Mus musculus; assay: Hepatotoxicity in BALB/c mouse assessed as ALT level in serum at 20 mg/kg/day, iv administered for five days (Rvb= 34 U/L); format: toxicity, organism-based; set-up: route intravenous; conditions: in vivo
[18] = Half life in human liver microsome by HPLC-MS/MS analysis in presence of 1 uM NADPH; format: ADME; conditions: liver microsomes; procedure, shortened: as §3
[19] = Tmax in Swiss Webster mouse at 70 mg/kg, po by HPLC-MS/MS analysis; format: ADME, organism-based; set-up: dose 70 mg/kg, route oral; conditions: in vivo
Procedure, shortened: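 Male Swiss Webster mice (n = 3 per time point), single dose by oral gavage (sterile water solution) or tail-vein bolus i.v. (water diluted 1:1 with 2× saline, over ~10–20 s); dose volume 5 ml/kg. Terminal blood sampled from 5 min to 72 h postdose; plasma quantified by HPLC-MS/MS (positive-ion SRM). Noncompartmental analysis gave Cmax, Tmax, AUC0-∞, CL, Vss; bioavailability from p.o. versus i.v. exposure.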

[20] = tested on: Leishmania donovani; assay: Antileishmanial activity against Leishmania donovani WR378 infected in golden Syrian hamster assessed as reduction in spleen parasitemia at 30 mg/kg/day, po administered for five days; format: functional; conditions: 120 h
Procedure, shortened: (§5)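 11-day golden hamster VL model adapted from an 8-day method, using L. donovani WR378 metacyclic promastigotes. Dosing was oral, once daily for 5 days. Animals were euthanized on day 11 post-infection. Liver, spleen and femoral bone marrow (flushed with Schneider's medium) were harvested.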

[21] = Induction of mutagenicity in Salmonella serovar Typhimurium TA 100 assessed as number of revertant colonies at 100 ug by Ames assay in presence of Aroclor 1254-induced rat liver S9 metabolic activation system; format: toxicity, subcellular, Salmonella enterica subsp. enterica serovar Typhimurium
Procedure, shortened: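 Ames plate incorporation with S. Typhimurium TA98 and TA100, with or without Aroclor 1254-induced rat liver S9 (10% vol/vol). Compound was dissolved in sterile water and serially diluted to 1–500 μg/plate. Positive controls were 2-nitrofluorene and sodium azide without S9, and 2-aminoanthracene with S9; sterile water and DMSO served as vehicles. Revertant colonies and background lawn were scored. A mutagen was defined as a mean revertant count at least 2-fold over solvent control. Single experiment.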

[22] = tested on: Mus musculus; assay: Renal toxicity in BALB/c mouse assessed as blood urea nitrogen level in serum at 30 mg/kg/day, iv administered for five days (Rvb= 20 mg/dl); format: organism-based; set-up: route intravenous; conditions: in vivo; procedure, shortened: as §4
[23] = Volume of distribution in Swiss Webster mouse at 5 mg/kg, iv by HPLC-MS/MS analysis; format: ADME, organism-based; set-up: dose 5 mg/kg, route intravenous; conditions: in vivo
Procedure, shortened: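 Male Swiss Webster mice (n = 3 per time point) got a single tail-vein bolus over ~10 to 20 s, 5 ml/kg. Compound was dissolved in sterile water at 2× and diluted 1:1 with 2× saline. Terminal blood was taken from 5 min to 72 h, and plasma was quantified by HPLC-MS/MS. Vss came from noncompartmental analysis.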

[24] = tested on: Leishmania donovani; assay: Antileishmanial activity against Leishmania donovani WR378 infected in golden Syrian hamster assessed as reduction in bone marrow parasitemia at 100 mg/kg/day, po administered for five days; format: functional; conditions: 120 h; procedure, shortened: as §5

In the case of CCOc1cc(NC(=N)c2ccccn2)ccc1-c1ccc(-c2ccc(NC(=N)c3ccccn3)cc2OCC)o1, the half-life [1] is reported as 0.25 h, the AUC(0-inf) [2] is reported as 0.56 µM·h and the Activity [3] is reported as 43 U/L. For the same compound, the IC50 [4] was 18 nM, the IC50 [5] was 120 nM and the half-life [6] was over 2 h. It also gave an Activity [7] of 31 U/L, an IC50 [8] of 4500 nM and a half-life [9] of over 2 h. The Activity [10] was 6.9 mg/dL, the half-life [11] was over 2 h and the Activity [12] was “Toxic”. For the same compound, the IC50 [13] was 26 nM, the half-life [14] was 1.33 h and the IC50 [15] was 500 nM. For the same compound, the Activity [16] was “Toxic”, the Activity [17] was 57 U/L and the half-life [18] was over 2 h.

For CC(C)Oc1cc(NC(=N)c2ccccn2)ccc1-c1ccc(-c2ccc(NC(=N)c3ccccn3)cc2OC(C)C)o1, the Tmax [19] was 1 h, the inhibition in vivo at 30 mg/kg/day [20] was 67% and the half-life [1] was 0.433 h. It also gave an AUC(0-inf) [2] of 2.53 µM·h, an Activity [3] of 36 U/L and an Activity [21] of 98. The Activity [22] was 24 mg/dL, the IC50 [4] was 36 nM and the IC50 [5] was 87 nM. For the same compound, the half-life [6] was over 2 h, the Activity [7] was 44 U/L and the IC50 [8] was 2800 nM. For the same compound, the half-life [9] was over 2 h, the Activity [10] was 7 mg/dL and the Vd [23] was 15 L/kg. For the same compound, the half-life [11] was over 2 h, the IC50 [13] was 14 nM and the half-life [14] was 1.6 h. For the same compound, the IC50 [15] was 500 nM, the inhibition in vivo at 100 mg/kg/day [24] was 92% and the Activity [17] was 50 U/L. The half-life [18] was over 2 h.
